Assay outcomes from PubChem BioAssay.
Only some compounds are listed: those with a hit (about 2.9% of all), similar ones and a draw of the others.
DENV2 CPE: inhibitors of DENV2 cytopathic effect, primary screen, cell-based, plate reader, single concentration; CPE inhibition, % at 9.99 µM; 350,000 tested, 1.7% active; AID 651640, 2012; DENV2-infected cells, cytopathic effect rescue; in the data active = CPE inhibition above about 20%, passing the limit was not always enough; tested in BHK-21 cells;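 note: 0% = median of neutral control wells and 100% = median of positive control wells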
SIRT5 block: SIRT5 desuccinylase inhibitors, primary screen, biochemical, fluorescence imaging, single point, set 5; NAD-dependent protein deacylase sirtuin-5, mitochondrial (Homo sapiens), Q9NXA8; Purified SirT5, succinyl-peptide AMC, trypsin-coupled fluorescence; inhibition, % at 15 µM; 330,000 tested, 1.1% active; in the data active = inhibition above about 15%
E-selectin induc: E-selectin induction in HUVECs, primary screen, imaging, HUVEC, immunofluorescence imaging, single point. normalized: neutral wells 0, TNF-alpha wells 100. activation, % at 7.58 µM. 260,000 tested, 0.37% active. AID 686992, 2013;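 active = mean E-selectin-positive cell signal at least 10% of the positive control, reached in at least 60% of replicates, without over 20% cell loss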
Target sequence (P16581 whole entry, looked up): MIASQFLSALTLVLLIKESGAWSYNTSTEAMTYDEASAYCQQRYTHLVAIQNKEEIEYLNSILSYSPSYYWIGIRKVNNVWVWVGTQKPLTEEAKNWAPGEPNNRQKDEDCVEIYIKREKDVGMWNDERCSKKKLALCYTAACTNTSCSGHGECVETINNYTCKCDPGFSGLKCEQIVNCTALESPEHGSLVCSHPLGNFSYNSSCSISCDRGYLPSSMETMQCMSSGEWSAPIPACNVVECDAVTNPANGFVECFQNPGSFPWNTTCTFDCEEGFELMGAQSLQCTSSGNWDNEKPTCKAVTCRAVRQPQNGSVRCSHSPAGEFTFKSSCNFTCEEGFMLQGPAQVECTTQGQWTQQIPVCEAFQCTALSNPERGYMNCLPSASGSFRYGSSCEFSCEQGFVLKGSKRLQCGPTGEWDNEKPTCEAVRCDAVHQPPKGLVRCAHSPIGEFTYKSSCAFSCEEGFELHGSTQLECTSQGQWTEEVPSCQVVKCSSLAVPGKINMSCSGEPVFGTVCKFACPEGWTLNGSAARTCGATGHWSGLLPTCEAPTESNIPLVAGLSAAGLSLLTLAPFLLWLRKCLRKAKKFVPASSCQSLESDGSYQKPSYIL
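Assay system: HUVEC, human umbilical vein endothelial cells / Amount: 3,000 HUVEC/well / Controls: TNF-alpha positive control, DMSO neutral control / Compound dosing: single concentration / Medium: EGM-2 over gelatin coat / Evaluation: percent E-selectin-positive cells / Signal: immunofluorescence imaging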
An asterisk follows results filed as active; ! = a repeat was not active.

What do the screens show for `COCCn1c(CN2CC(C)CC(C)C2)nc2c1c(=O)n(C)c(=O)n2C` (centres undefined)?
DENV2 CPE: 3; SIRT5 block: -4; E-selectin induc: 0

What do the screens show for `COc1ccccc1C#Cc1ccc2c(c1)O[C@@H](CN(C)C(C)=O)[C@@H](C)CN([C@H](C)CO)S2(=O)=O`?
DENV2 CPE: inconclusive; SIRT5 block: -34; E-selectin induc: 1

How did C/C=C/c1ccc(C2[C@H]3CNC[C@@H]2N3C(=O)Nc2cccc(OC)c2)cc1 (some centres undefined) do in these assays?
DENV2 CPE: 13; E-selectin induc: 0

How did CC(NC(=O)CCc1nnc(C2CCCCC2)o1)c1ccc(F)cc1 (centres undefined) do in these assays?
DENV2 CPE: 0; SIRT5 block: -1

What do the screens show for `COc1cc(-c2cnc3c(NC=O)cc(-c4ccccc4)cn23)cc(OC)c1OC`?
DENV2 CPE: 13; SIRT5 block: -2; E-selectin induc: 0

Results for C[C@H]1CN([C@@H](C)CO)C(=O)c2cc(NC(=O)Cn3cnnn3)ccc2O[C@@H]1CN(C)S(=O)(=O)c1ccccc1 ?
DENV2 CPE: -2; SIRT5 block: 1; E-selectin induc: 2

Results for CC(C)NC(=O)N(C)C[C@H]1Oc2ccc(NS(=O)(=O)c3ccc(Cl)cc3)cc2CC(=O)N([C@@H](C)CO)C[C@H]1C ?
DENV2 CPE: inconclusive; SIRT5 block: 3; E-selectin induc: 21

Results for CNC[C@@H]1Oc2c(NC(=O)C3CCOCC3)cccc2C(=O)N([C@H](C)CO)C[C@@H]1C ?
DENV2 CPE: -9; SIRT5 block: 4; E-selectin induc: 0

Results for O=C(C[C@@H]1CC[C@@H]2[C@H](COC[C@@H](O)CN2Cc2cc(F)cc(F)c2)O1)NC1CCCC1 ?
DENV2 CPE: -5; SIRT5 block: 2; E-selectin induc: 0

How did O=C(C[C@H]1CC[C@H]2[C@@H](COC[C@@H](O)CN2S(=O)(=O)c2ccccc2)O1)Nc1ccc(-c2ccccc2)cc1 do in these assays?
DENV2 CPE: -4; SIRT5 block: 18*; E-selectin induc: 1

What do the screens show for `Cc1ccc(C(=O)CSc2nnc(CNc3ccc(F)cc3)o2)cc1`?
DENV2 CPE: 10; SIRT5 block: 1; E-selectin induc: 0

How did COc1cc(OC)cc(C(=O)NCC(=O)OCC(=O)/C=C2/N(C)c3ccccc3C2(C)C)c1 do in these assays?
DENV2 CPE: 3; SIRT5 block: 27*

How did CC(C)CC#Cc1ccc2c(c1)O[C@@H](CN(C)C(=O)NC1CCCC1)[C@@H](C)CN([C@@H](C)CO)S2(=O)=O do in these assays?
DENV2 CPE: 10; SIRT5 block: 16*; E-selectin induc: 0

What do the screens show for `Cc1ccc(S(=O)(=O)N(C)C[C@H]2OCCCC[C@H](C)Oc3ccc(NS(=O)(=O)c4ccc(F)cc4)cc3C(=O)N([C@@H](C)CO)C[C@@H]2C)cc1`?
DENV2 CPE: 1; SIRT5 block: 3; E-selectin induc: 0

What do the screens show for `Cc1c(C(=O)N2CCN(C)CC2)oc2ccc(Br)cc12`?
DENV2 CPE: 1; SIRT5 block: -2; E-selectin induc: 0

What do the screens show for `C[C@H]1CN([C@@H](C)CO)S(=O)(=O)c2ccc(-c3ccccc3F)cc2O[C@H]1CN(C)Cc1ccncc1`?
DENV2 CPE: 21*; SIRT5 block: 0; E-selectin induc: 0

What do the screens show for `O=S(=O)(NCCC1=CCCCC1)c1ccccc1Br`?
DENV2 CPE: 1; SIRT5 block: -2

What do the screens show for `Cc1ccc(NC(=O)COC(=O)CCC(=O)c2cccs2)c(C)c1`?
DENV2 CPE: -2; SIRT5 block: -3; E-selectin induc: 1

Results for COc1ccc(C#Cc2ccc3c(c2)[C@H]2[C@H](CCN2C(=O)c2ccncc2)[C@H](CO)N3)cc1 ?
DENV2 CPE: -4; E-selectin induc: 2

How did N#Cc1ccc(C23OCCN2CCn2c3c3ccccc3[n+]2[O-])cc1 (centres undefined) do in these assays?
DENV2 CPE: 9; SIRT5 block: -1; E-selectin induc: 1

What do the screens show for `CCCCCCCCN1C(=O)[C@H](CC(=O)NCCCCc2ccccc2)C[C@@]2(C(=O)OC)CC(C)(C)CC=C12`?
DENV2 CPE: 35*; SIRT5 block: -3; E-selectin induc: 1

How did O=C(C[C@@H]1CC[C@H](NC(=O)CN2CCOCC2)[C@@H](CO)O1)NCc1cccc(F)c1 do in these assays?
DENV2 CPE: 8; SIRT5 block: 2; E-selectin induc: 0

How did COc1ccc(S(=O)(=O)N(CCC#N)Cc2ccco2)cc1OC do in these assays?
DENV2 CPE: 4; SIRT5 block: -1; E-selectin induc: 0

Results for O=C(O)c1ccc2c(=O)n(Cc3ccccc3)c(SCc3ccc([N+](=O)[O-])cc3)nc2c1 ?
DENV2 CPE: 2; SIRT5 block: -2; E-selectin induc: -1

Results for O=C1CCCN1CCCNC(=S)Nc1ccccc1 ?
DENV2 CPE: -4; SIRT5 block: -1; E-selectin induc: 1

Results for C[C@H]1CN([C@@H](C)CO)C(=O)c2cccc(NC(=O)C3CC3)c2O[C@@H]1CN(C)S(=O)(=O)c1ccccc1 ?
DENV2 CPE: 5; SIRT5 block: -1; E-selectin induc: 0

Results for CCOC(=O)n1c(=O)n(C)c2ccc(Cl)cc21 ?
DENV2 CPE: 0; SIRT5 block: 20*

Results for CC1(C)CC(=O)C(N=Nc2cccnc2)=C(O)C1 ?
DENV2 CPE: -5; SIRT5 block: 2

Results for COc1ccccc1NC(=O)/C=C/c1ccc(OC)c(S(=O)(=O)N2CCOCC2)c1 ?
DENV2 CPE: 0; SIRT5 block: 0; E-selectin induc: 0

Results for Cc1ccc(S(=O)(=O)N2CCOCC2)cc1NC(=O)COC(=O)c1cc[n+]([O-])cc1 ?
DENV2 CPE: 12; SIRT5 block: -5; E-selectin induc: 3

How did CNC(=O)C[C@H]1C(=O)N(CCc2ccccc2)C[C@@H]1c1ccc(OC)cc1 do in these assays?
DENV2 CPE: -3; SIRT5 block: -3; E-selectin induc: 0

How did CCCN1[C@H](CO)[C@H](c2ccc(C#CC(C)C)cc2)[C@@H]1CN(C)S(C)(=O)=O do in these assays?
DENV2 CPE: -13; SIRT5 block: 8; E-selectin induc: 0

How did CCCCN(C)CCNS(=O)(=O)c1ccc2c(c1)n(C)c(=O)c(=O)n2C do in these assays?
DENV2 CPE: -2; SIRT5 block: 3; E-selectin induc: 164*

How did CCO[C@@H]1c2c(ccc3ccc(=O)oc23)OC(C)(C)[C@@H]1O do in these assays?
E-selectin induc: 5

What do the screens show for `Cc1ccc(N/N=C(\C#N)C(=N)N2CCCCC2)cc1`?
DENV2 CPE: 5; SIRT5 block: 3

Results for CC(C)CC#Cc1cnc2c(c1)C(=O)N([C@@H](C)CO)C[C@@H](C)[C@H](CN(C)Cc1cccc(F)c1)O2 ?
DENV2 CPE: -16; SIRT5 block: 8; E-selectin induc: 0

What do the screens show for `COc1ccc(Nc2ccc(S(=O)(=O)N3CCCCC3)cc2[N+](=O)[O-])cc1Cl`?
DENV2 CPE: 41*; SIRT5 block: -2

How did CCCCc1nc2cc(C(=O)NCc3cn(C)nc3C)ccc2o1 do in these assays?
DENV2 CPE: 47*; SIRT5 block: -1; E-selectin induc: 0

How did COC(=O)C1=C(C)N(Cc2ccccc2)C(=NCC(C)C)N[C@H]1c1cccc(F)c1 do in these assays?
DENV2 CPE: 25*; SIRT5 block: 4; E-selectin induc: 0

How did Cc1ccsc1C(=O)N(C)CC(=O)N(CC(C)C)c1c(N)n(CC(C)C)c(=O)[nH]c1=O do in these assays?
DENV2 CPE: 2; SIRT5 block: -6

Results for CCc1ccc(C(=O)NNC(=O)c2c(CC)noc2C)cc1 ?
DENV2 CPE: 37*; SIRT5 block: 1; E-selectin induc: 0

What do the screens show for `COc1cc(C(=O)NCCNc2nc3c(C)cccc3cc2C#N)cc(OC)c1OC`?
DENV2 CPE: inconclusive; E-selectin induc: 0
